Data as given in ChEMBL document CHEMBL2390911, “Synthesis and structure-activity relationships of 2-amino-3-carboxy-4-phenylthiophenes as novel atypical protein kinase C inhibitors” (Bioorg Med Chem Lett, 2013).

Tests used:
[1] = molecular target: T1, Protein kinase C zeta type (Homo sapiens, UniProt Q05513); assay: Inhibition of atypical PKCzeta in HEK293 cells assessed as TNF-induced NFkappaB activation incubated for 3 hrs prior to TNF induction measured after 5 hrs by bright-glo luciferase reporter gene assay; type: cell-based
T1 sequence (Q05513 whole entry): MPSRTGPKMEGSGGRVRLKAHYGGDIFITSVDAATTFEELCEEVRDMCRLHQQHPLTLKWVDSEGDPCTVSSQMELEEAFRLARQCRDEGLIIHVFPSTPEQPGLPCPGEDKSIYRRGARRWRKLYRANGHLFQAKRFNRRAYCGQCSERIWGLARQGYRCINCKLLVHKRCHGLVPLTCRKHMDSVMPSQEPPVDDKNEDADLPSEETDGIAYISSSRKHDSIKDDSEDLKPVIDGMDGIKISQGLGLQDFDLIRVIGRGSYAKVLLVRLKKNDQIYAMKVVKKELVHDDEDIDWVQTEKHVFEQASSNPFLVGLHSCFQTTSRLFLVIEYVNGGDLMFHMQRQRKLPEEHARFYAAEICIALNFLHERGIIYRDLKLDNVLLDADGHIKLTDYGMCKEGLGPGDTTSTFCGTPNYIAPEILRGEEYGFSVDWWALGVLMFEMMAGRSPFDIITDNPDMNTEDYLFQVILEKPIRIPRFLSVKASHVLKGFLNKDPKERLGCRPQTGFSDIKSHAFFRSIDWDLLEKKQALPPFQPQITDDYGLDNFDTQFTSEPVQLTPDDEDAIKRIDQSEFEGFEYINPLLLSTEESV

[2] = Inhibition of atypical PKCzeta in bovine retinal endothelial cells assessed as TNFalpha/VEGF-induced endothelial permeability preincubated for 30 mins followed by TNFalpha induction for 1 hr and VEGF induction for 30 mins measured every 30 mins for 4 hrs by Transwell assay; type: cell-based; settings: Bos taurus, Endothelial cell
Summary of the method: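 Retinal endothelial monolayers were given a 5-point compound dose-response, then VEGF/TNF was added for 1.5 h. Flux of 70kDa RITC-dextran across the monolayer was the read-out. Data are the mean of at least n≥8, repeated in independent experiments. EC50 was derived from a variable-slope dose-response fit.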

[3] = molecular target: Voltage-gated inwardly rectifying potassium channel KCNH2 (Homo sapiens, UniProt Q12809); assay: Inhibition of human ERG
Sequence of Voltage-gated inwardly rectifying potassium channel KCNH2 (Q12809 whole entry): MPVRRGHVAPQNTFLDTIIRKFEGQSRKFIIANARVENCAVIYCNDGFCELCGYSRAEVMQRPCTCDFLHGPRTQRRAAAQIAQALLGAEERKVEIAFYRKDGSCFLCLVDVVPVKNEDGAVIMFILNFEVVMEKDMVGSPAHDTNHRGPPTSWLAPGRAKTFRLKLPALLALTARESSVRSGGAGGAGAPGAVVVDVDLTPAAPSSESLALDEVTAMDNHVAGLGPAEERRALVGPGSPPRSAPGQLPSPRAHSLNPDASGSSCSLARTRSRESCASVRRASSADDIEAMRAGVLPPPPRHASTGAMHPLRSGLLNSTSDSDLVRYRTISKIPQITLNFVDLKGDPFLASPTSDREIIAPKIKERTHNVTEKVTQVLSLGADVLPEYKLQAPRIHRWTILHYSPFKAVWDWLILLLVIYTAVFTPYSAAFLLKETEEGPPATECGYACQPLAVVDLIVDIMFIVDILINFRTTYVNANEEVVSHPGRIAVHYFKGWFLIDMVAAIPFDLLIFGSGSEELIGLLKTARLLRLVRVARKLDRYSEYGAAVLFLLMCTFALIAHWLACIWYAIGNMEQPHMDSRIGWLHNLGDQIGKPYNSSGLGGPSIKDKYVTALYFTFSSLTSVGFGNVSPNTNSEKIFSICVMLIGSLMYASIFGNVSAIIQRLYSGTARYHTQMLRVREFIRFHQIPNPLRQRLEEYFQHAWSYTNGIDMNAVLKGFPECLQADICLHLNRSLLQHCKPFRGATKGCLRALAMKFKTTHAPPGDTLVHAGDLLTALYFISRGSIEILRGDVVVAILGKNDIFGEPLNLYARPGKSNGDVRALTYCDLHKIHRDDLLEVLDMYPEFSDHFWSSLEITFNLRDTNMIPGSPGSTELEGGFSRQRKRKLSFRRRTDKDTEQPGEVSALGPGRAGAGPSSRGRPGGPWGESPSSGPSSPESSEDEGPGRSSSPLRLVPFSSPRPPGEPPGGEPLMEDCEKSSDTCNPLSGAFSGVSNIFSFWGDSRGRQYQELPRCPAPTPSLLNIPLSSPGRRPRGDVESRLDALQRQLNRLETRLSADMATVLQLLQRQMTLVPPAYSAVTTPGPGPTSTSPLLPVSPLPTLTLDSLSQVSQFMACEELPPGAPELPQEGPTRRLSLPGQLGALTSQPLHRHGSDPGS

[4] = molecular target: T1, Protein kinase C zeta type; assay: Inhibition of atypical PKCzeta (unknown origin) using CREBtide as substrate incubated for 1 hr measured every 2.5 mins by ADP Quest assay
[5] = molecular target: T2, Protein kinase C iota type (Homo sapiens, UniProt P41743); assay: Inhibition of atypical PKCiota (unknown origin) using CREBtide as substrate incubated for 1 hr measured every 2.5 mins by ADP Quest assay
T2 sequence (P41743 whole entry): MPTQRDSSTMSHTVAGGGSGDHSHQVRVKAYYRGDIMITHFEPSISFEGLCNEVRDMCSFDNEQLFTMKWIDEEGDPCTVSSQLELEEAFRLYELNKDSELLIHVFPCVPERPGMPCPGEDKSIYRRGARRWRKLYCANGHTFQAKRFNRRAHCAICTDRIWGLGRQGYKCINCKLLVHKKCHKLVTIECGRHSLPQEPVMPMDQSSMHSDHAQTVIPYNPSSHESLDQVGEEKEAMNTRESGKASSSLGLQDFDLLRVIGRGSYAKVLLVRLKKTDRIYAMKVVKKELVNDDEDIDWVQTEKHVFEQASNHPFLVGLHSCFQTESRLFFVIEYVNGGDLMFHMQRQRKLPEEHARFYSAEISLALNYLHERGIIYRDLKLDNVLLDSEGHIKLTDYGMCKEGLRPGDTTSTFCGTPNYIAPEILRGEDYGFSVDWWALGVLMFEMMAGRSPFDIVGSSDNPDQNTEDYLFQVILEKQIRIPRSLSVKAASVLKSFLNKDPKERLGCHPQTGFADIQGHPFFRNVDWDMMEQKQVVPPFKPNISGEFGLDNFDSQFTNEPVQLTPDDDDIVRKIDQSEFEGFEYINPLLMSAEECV

| SMILES | EC50 [1] | EC50 [2] | IC50 [4] | IC50 [5] | IC50 [3] |
| --- | --- | --- | --- | --- | --- |
| O=C(c1ccc(Nc2nccc(-c3cc4ccccc4s3)n2)cc1)N1CCC(N2CCCC2)CC1 | 3 nM | 1 nM |  |  |  |
| COc1ccc(-c2csc(N)c2C(=O)OC(C)C)cc1OC |  |  |  |  | > 10000 nM |
| CCOC(=O)c1c(-c2ccc(N(C)C)cc2)csc1N |  | 280 nM |  | 900 nM | > 10000 nM |
| CCOC(=O)c1c(-c2ccc3c(c2)OCO3)csc1N | 2 nM | 20 nM | 2000 nM | 2000 nM |  |
| CCOC(=O)c1c(-c2ccc(OC)cc2F)csc1N | 10 nM |  | 4000 nM |  |  |

Continued by falling EC50 [1], values first:

| EC50 [1] | EC50 [2] | IC50 [4] | IC50 [5] | SMILES | IC50 [3] |
| --- | --- | --- | --- | --- | --- |
| 2 nM |  | 6000 nM |  | COc1ccc(-c2csc(N)c2C(=O)OCc2ccccc2)cc1OC |  |
| 1 nM | > 100 nM |  | 900 nM | COc1cccc(COC(=O)c2c(-c3ccc(OC)c(OC)c3)csc2N)c1 | 1000 nM |
| 1 nM | 270 nM | 2000 nM |  | CCOC(=O)c1c(-c2ccc(N)cc2)csc1N |  |
